Data: BindingDB's records for doi:10.1021/jm800174p (University of Minnesota, 2009)

Target: Mu-type opioid receptor (Homo sapiens, UniProt P35372)
Experiment: Displacement of [3H]DAMGO from mu opioid receptor expressed in CHO cells
In short: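 Membranes came from CHO cells stably expressing MOP receptor alone or with CCK2 receptor. They were incubated with [3H]DAMGO (0.4 nM) plus increasing unlabeled ligand for 2 h at room temperature in KRH, pH 7.4, with 0.2% BSA and soybean trypsin inhibitor. Nonspecific binding was set with 1 μM DAMGO. Samples were filtered on PEI-soaked GF/C and scintillation counted; Ki and Bmax (pmol/mg protein) came from LIGAND analysis. Mean±S.E.M., 3-5 experiments.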

Sequence of Mu-type opioid receptor (P35372 whole entry): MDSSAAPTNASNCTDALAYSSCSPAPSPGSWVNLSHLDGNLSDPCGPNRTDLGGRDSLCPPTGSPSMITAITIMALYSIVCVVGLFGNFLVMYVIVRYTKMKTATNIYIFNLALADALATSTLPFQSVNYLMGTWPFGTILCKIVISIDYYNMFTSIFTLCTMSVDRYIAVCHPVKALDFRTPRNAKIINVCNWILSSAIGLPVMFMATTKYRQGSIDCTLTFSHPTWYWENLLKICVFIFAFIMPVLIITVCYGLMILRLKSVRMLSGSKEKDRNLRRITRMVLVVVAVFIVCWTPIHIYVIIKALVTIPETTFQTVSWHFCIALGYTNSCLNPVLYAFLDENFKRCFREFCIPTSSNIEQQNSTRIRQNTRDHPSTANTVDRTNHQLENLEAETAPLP

SMILES | Ki
CNC(=O)COCC(=O)NCCCCNC(=O)COCC(=O)N[C@H]1CC[C@@]2(O)[C@H]3Cc4cc(O)cc5c4[C@@]2(CCN3C)[C@H]1O5 [2-({[(1S,5R,13R,14S,17S)-9,17-dihydroxy-4-methyl-12-oxa-4-azapentacyclo[9.6.1.0^{1,13}.0^{5,17}.0^{7,18}]octadeca-7(18),8,10-trien-14-yl]carbamoyl}methoxy)-N-(4-{2-[(methylcarbamoyl)methoxy]acetamido}butyl)acetamide] | 29.8 nM

Target: not listed separately
Experiment: Displacement of [3H]DAMGO from CCK2R-MOPR coexpressed in CHO cells

SMILES | Ki
CN1C(=O)[C@H](NC(=O)Nc2cccc(OCCNC(=O)COCC(=O)NCCNC(=O)COCC(=O)N[C@H]3CC[C@@]4(O)[C@H]5Cc6cc(O)cc7c6[C@@]4(CCN5C)[C@H]3O7)c2)N=C(c2ccccc2)c2ccccc21 [1-{1-Diglycoldiamide-2-[m-(R(+)-1)ureaphenoxy]ethane}-2-(N-oxymorphyldiglycoldiamide)ethane] | 7.3 nM
CN1C(=O)[C@H](NC(=O)Nc2cccc(OCCNC(=O)COCC(=O)NCCCCCCNC(=O)COCC(=O)N[C@H]3CC[C@@]4(O)[C@H]5Cc6cc(O)cc7c6[C@@]4(CCN5C)[C@H]3O7)c2)N=C(c2ccccc2)c2ccccc21 [1-{1-Diglycoldiamide-6-[m-(R(+)-1)ureaphenoxy]ethane}-2-(N-oxymorphyldiglycoldiamide)hexane] | 16.3 nM
CN1C(=O)[C@H](NC(=O)Nc2cccc(OCCNC(=O)COCC(=O)N[C@H]3CC[C@@]4(O)[C@H]5Cc6cc(O)cc7c6[C@@]4(CCN5C)[C@H]3O7)c2)N=C(c2ccccc2)c2ccccc21 [N-{m-[R(+)-1]Ureaphenoxy}ethyl-N'-oxymorphyldiglycoldiamide] | 14.2 nM
CN1C(=O)[C@H](NC(=O)Nc2cccc(OCCNC(=O)COCC(=O)NNC(=O)COCC(=O)N[C@H]3CC[C@@]4(O)[C@H]5Cc6cc(O)cc7c6[C@@]4(CCN5C)[C@H]3O7)c2)N=C(c2ccccc2)c2ccccc21 [N-{m-[R(+)-1]Ureaphenoxy}ethyldiglycolamidehydrazide-N'-oxymorphyldiglycolamidedihydrazide] | 3.9 nM
C[C@@H](NC(=O)[C@@H](N)Cc1ccc(O)cc1)C(=O)NCC(=O)N(C)[C@@H](Cc1ccccc1)C(=O)NCCO [[tyrosyl-3,5-3H(N)]-D-Ala2-Mephe4-glyol5-enkephalin] | 11 nM
